Assay results as given in ChEMBL document CHEMBL1121957, “Imidodisulfamides. 2. Substituted 1,2,3,4-tetrahydroisoquinolinylsulfonic imides as antagonists of slow-reacting substance of anaphylaxis” (1982).

species: Cavia porcellus; experiment: Percent inhibition of SRS-A induced contraction minus percent inhibition of 25 mM KCl induced contractions at a conc of 5(uM); format: functional
Outline: (§1)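 Ileum segments (proximal to Peyer's patch) from male Hartley guinea pigs (400–600 g) were held in modified Tyrode's at 37.5 °C under 95% O2-5% CO2, with isometric recording. Partially purified guinea pig SRS-A or 25 mM KCl was dosed for 60–80% maximal contraction, then reapplied after 15 min compound exposure with five bath changes. Value is percent inhibition versus vehicle controls (3 vs 3 tissues), SRS-A minus KCl.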

Row | Structure (SMILES) | Inhibition [%]
1 | CSc1ccc2c(c1Cl)CN(S(=O)(=O)NS(=O)(=O)N1CCc3ccc(SC)c(Cl)c3C1)CC2 | 25
2 | O=S(=O)(NS(=O)(=O)N1CCc2c(Cl)c(Cl)c(Cl)c(Cl)c2C1)N1CCc2c(Cl)c(Cl)c(Cl)c(Cl)c2C1 | 14
3 | O=S(=O)(NS(=O)(=O)N1CCc2c(Br)cccc2C1)N1CCc2c(Br)cccc2C1 | 29
4 | O=S(=O)(NS(=O)(=O)N1CCc2c(Br)ccc(Br)c2C1)N1CCc2c(Br)ccc(Br)c2C1 | 50
5 | COc1ccc(OC)c2c1CCN(S(=O)(=O)NS(=O)(=O)N1CCc3c(OC)ccc(OC)c3C1)C2 | 12
6 | O=S(=O)(NS(=O)(=O)N1CCc2cc(Cl)ccc2C1)N1CCc2cc(Cl)ccc2C1 | 1
7 | O=S(=O)(NS(=O)(=O)N1CCc2ccc(C(F)(F)F)c(C(F)(F)F)c2C1)N1CCc2ccc(C(F)(F)F)c(C(F)(F)F)c2C1 | 27
8 | O=S(=O)(NC1CC1c1ccc(Cl)c(Cl)c1)NS(=O)(=O)NC1CC1c1ccc(Cl)c(Cl)c1 (centres undefined) | 42
9 | CC1c2c(ccc(Cl)c2Cl)CCN1S(=O)(=O)NS(=O)(=O)N1CCc2ccc(Cl)c(Cl)c2C1C (centres undefined) | 48
10 | O=S(=O)(NS(=O)(=O)N1CCc2ccc([S+]([O-])C(Cl)(Cl)Cl)cc2C1)N1CCc2ccc([S+]([O-])C(Cl)(Cl)Cl)cc2C1 (centres undefined) | 28
11 | O=S(=O)(NC1CC1c1ccccc1)NS(=O)(=O)NC1CC1c1ccccc1 (centres undefined) | 17
12 | O=S(=O)(NS(=O)(=O)N1CCc2ccc(Br)cc2C1)N1CCc2ccc(Br)cc2C1 | 26
13 | O=S(=O)(NS(=O)(=O)N1CCc2ccc(Cl)c(Cl)c2C1c1ccccc1)N1CCc2ccc(Cl)c(Cl)c2C1c1ccccc1 (centres undefined) | 20
14 | O=S(=O)(NS(=O)(=O)N1CCc2ccc(Cl)c(Cl)c2C1Cc1ccccc1)N1CCc2ccc(Cl)c(Cl)c2C1Cc1ccccc1 (centres undefined) | 8
15 | CCCCCCC1c2c(ccc(Cl)c2Cl)CCN1S(=O)(=O)NS(=O)(=O)N1CCc2ccc(Cl)c(Cl)c2C1CCCCCC (centres undefined) | -5
16 | O=S(=O)(NS(=O)(=O)N1CCc2c(cccc2-c2ccccc2)C1)N1CCc2c(cccc2-c2ccccc2)C1 | 13
17 | O=S(=O)(NS(=O)(=O)N1CCc2ccc(Cl)c(Cl)c2C1C1CCCC1)N1CCc2ccc(Cl)c(Cl)c2C1C1CCCC1 (centres undefined) | 4
18 | O=S(=O)(NS(=O)(=O)N1CCc2ccc(Cl)c(SC(F)(F)C(F)F)c2C1)N1CCc2ccc(Cl)c(SC(F)(F)C(F)F)c2C1 | 22
19 | Cc1ccc2c(c1Cl)CN(S(=O)(=O)NS(=O)(=O)N1CCc3ccc(C)c(Cl)c3C1)CC2 | 34
20 | O=S(=O)(NS(=O)(=O)N1CCc2cc(Cl)c(Cl)cc2C1)N1CCc2cc(Cl)c(Cl)cc2C1 | 40
21 | O=S(=O)(NS(=O)(=O)N1CCc2ccc(Cl)c(Cl)c2C1)N1CCc2ccc(Cl)c(Cl)c2C1 | 42
22 | O=S(=O)(NS(=O)(=O)N1CCc2cc(Cl)ccc21)N1CCc2cc(Cl)ccc21 | 13
23 | O=S(=O)(NS(=O)(=O)N1CCc2ccc(Cl)c(Cl)c2C1C1CC1)N1CCc2ccc(Cl)c(Cl)c2C1C1CC1 (centres undefined) | 47
24 | CC1Cc2ccc(Cl)c(Cl)c2CN1S(=O)(=O)NS(=O)(=O)N1Cc2c(ccc(Cl)c2Cl)CC1C (centres undefined) | 18
25 | COc1ccc2c(c1Cl)CN(S(=O)(=O)NS(=O)(=O)N1CCc3ccc(OC)c(Cl)c3C1)CC2 | 20
26 | O=S(=O)(NS(=O)(=O)N1CCc2ccc(Cl)cc2C1)N1CCc2ccc(Cl)cc2C1 | 18

species: Cavia porcellus; experiment: Percent inhibition of SRS-A induced contraction minus percent inhibition of 25 mM KCl induced contractions at a conc of 5(uM); Not statistically significant; format: functional; outline: as §1

Row | Structure (SMILES) | Inhibition [%]
27 | O=S(=O)(NS(=O)(=O)N1CCc2c(Cl)cccc2C1)N1CCc2c(Cl)cccc2C1 | 8
28 | O=S(=O)(NS(=O)(=O)N1CCc2cc(Cl)c(Cl)c(Cl)c2C1)N1CCc2cc(Cl)c(Cl)c(Cl)c2C1 | 11
29 | CC(=O)c1ccc2c(c1)CN(S(=O)(=O)NS(=O)(=O)N1CCc3ccc(C(C)=O)cc3C1)CC2 | 4
30 | O=S(=O)(NS(=O)(=O)N1CCc2cccc(Cl)c2C1)N1CCc2cccc(Cl)c2C1 | 16
31 | O=S(=O)(NS(=O)(=O)N1CCc2c(Br)cc(Br)c(Br)c2C1)N1CCc2c(Br)cc(Br)c(Br)c2C1 | 7

species: Cavia porcellus; experiment: Percent inhibition of SRS-A induced contraction minus percent inhibition of 25 mM KCl induced contractions at a conc of 5(uM); Percent enhancement of tissue contraction compared to control; format: functional; outline: as §1

Row | Structure (SMILES) | Inhibition [%]
32 | COc1ccc2c(c1OC)CN(S(=O)(=O)NS(=O)(=O)N1CCc3ccc(OC)c(OC)c3C1)CC2 | 5
33 | COc1ccc2c(c1)CN(S(=O)(=O)NS(=O)(=O)N1CCc3ccc(OC)cc3C1)CC2 | 6

species: Cavia porcellus; experiment: Percent inhibition of SRS-A induced contraction minus percent inhibition of 25 mM KCl induced contractions at a conc of 50(uM); format: functional; outline: as §1

Row | Structure (SMILES) | Inhibition [%]
34 | O=S(=O)(NS(=O)(=O)N1CCc2cc(Cl)ccc2C1)N1CCc2cc(Cl)ccc2C1 | 1
35 | O=S(=O)(NS(=O)(=O)N1CCc2ccccc2CC1)N1CCc2ccccc2CC1 | 14
36 | O=S(=O)(NC1Cc2ccccc2C1)NS(=O)(=O)NC1Cc2ccccc2C1 | 11
37 | O=S(=O)(NC1CCCC[C@@H]1c1ccccc1)NS(=O)(=O)NC1CCCC[C@H]1c1ccccc1 (some centres undefined) | 41
38 | O=S(=O)(NS(=O)(=O)N1CCc2ccccc21)N1CCc2ccccc21 | -13

species: Cavia porcellus; experiment: Percent inhibition of SRS-A induced contraction minus percent inhibition of 25 mM KCl induced contractions at a conc of 50(uM); Not statistically significant; format: functional; outline: as §1

Row | Structure (SMILES) | Inhibition [%]
39 | O=S(=O)(NS(=O)(=O)N1CCc2ccccc2C1)N1CCc2ccccc2C1 | 10
